Results as given in ChEMBL document CHEMBL1144880, “Identification of phenylisoxazolines as novel and viable antibacterial agents active against Gram-positive pathogens” (J Med Chem, 2003).
Values after ≈ are worked out from the molar mass of the structure shown.

How the values were obtained:
Assay type in all cases: functional
Enterococcus faecalis = assay: In vitro minimum inhibitory concentration (MIC) against Enterococcus faecalis UC9217
Summary of the method: (§1)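 MIC determined by standard broth microdilution, defined as the lowest drug concentration (µg/mL) inhibiting visible growth.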

Staphylococcus aureus [1] = assay: In vitro minimum inhibitory concentration (MIC) against Staphylococcus aureus UC9213; summary of the method: as §1
Escherichia coli = assay: In vitro minimum inhibitory concentration (MIC) against Escherichia coli UC6674; summary of the method: as §1
Moraxella catarrhalis = assay: In vitro minimum inhibitory concentration (MIC) against Moraxella catarrhalis UC30610; summary of the method: as §1
Streptococcus pneumoniae = assay: In vitro minimum inhibitory concentration (MIC) against Streptococcus pneumoniae UC9912; summary of the method: as §1
Staphylococcus aureus [2] = assay: In vitro minimum inhibitory concentration (MIC) against Staphylococcus aureus UC12673; summary of the method: as §1
Haemophilus influenzae = assay: In vitro minimum inhibitory concentration (MIC) against Haemophilus influenzae UC30063; summary of the method: as §1
[3] = system: Staphylococcus epidermidis; assay: In vitro minimum inhibitory concentration (MIC) against Staphylococcus epidermidis UC12084; summary of the method: as §1
Mus musculus = assay: In Vivo effective dose required for antibacterial activity in a systemic mouse infection model (SMIM) upon peroral administration against Staphylococcus aureus UC9213; conditions: po
Summary of the method: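 Compound was given orally at 1 and 5 h after infection. Deaths were monitored for at least 6 days, and ED50 (dose curing 50% of mice) was calculated by probit analysis.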

Row | Structure (SMILES) | MIC (Enterococcus faecalis) | MIC (Staphylococcus aureus [1]) | MIC (Escherichia coli) | MIC (Moraxella catarrhalis) | MIC (Streptococcus pneumoniae) | MIC (Staphylococcus aureus [2]) | MIC (Haemophilus influenzae) | MIC [3] | ED50 (Mus musculus)
1 | CC(=O)NC[C@H]1CC(c2ccc(-n3cc(C#N)cn3)c(F)c2)=NO1 | 4 µg/mL (≈ 12.2 µM) | 2 µg/mL (≈ 6.11 µM) | > 16 µg/mL | 8 µg/mL (≈ 24.4 µM) | 0.5 µg/mL (≈ 1.53 µM) | 2 µg/mL (≈ 6.11 µM) | 16 µg/mL (≈ 48.9 µM) | 1 µg/mL (≈ 3.06 µM) | 
2 | CC(=O)NCC1CC(c2cc(F)c(N3CCOCC3)c(F)c2)=NO1 (racemic) | 8 µg/mL (≈ 23.6 µM) | 8 µg/mL (≈ 23.6 µM) | > 16 µg/mL | 16 µg/mL (≈ 47.2 µM) | 2 µg/mL (≈ 5.89 µM) | 8 µg/mL (≈ 23.6 µM) | > 16 µg/mL | 4 µg/mL (≈ 11.8 µM) | 
3 | C/C(S)=N/C[C@H]1CC(c2cc(F)c(N3CCOCC3)c(F)c2)=NO1 | 1 µg/mL (≈ 2.81 µM) | 1 µg/mL (≈ 2.81 µM) | > 16 µg/mL | 2 µg/mL (≈ 5.63 µM) | 0.25 µg/mL (≈ 0.703 µM) | 1 µg/mL (≈ 2.81 µM) | 16 µg/mL (≈ 45 µM) | 0.25 µg/mL (≈ 0.703 µM) | > 20 mg/kg
4 | CC(=O)NC[C@H]1CC(c2ccc(-n3cncn3)c(F)c2)=NO1 | > 16 µg/mL | > 16 µg/mL | > 16 µg/mL | > 16 µg/mL | 4 µg/mL (≈ 13.2 µM) | 16 µg/mL (≈ 52.8 µM) | > 16 µg/mL | 8 µg/mL (≈ 26.4 µM) | 
5 | CC(=O)NCC1CC(c2ccc(N3CCN(C(=O)CO)CC3)cc2)=NO1 (stereo not drawn) | 16 µg/mL (≈ 44.4 µM) | 16 µg/mL (≈ 44.4 µM) | > 16 µg/mL | > 16 µg/mL | 4 µg/mL (≈ 11.1 µM) | 8 µg/mL (≈ 22.2 µM) | > 16 µg/mL | 4 µg/mL (≈ 11.1 µM) | 
6 | C/C(S)=N/C[C@H]1CC(c2cc(F)c(-n3ccnc3)c(F)c2)=NO1 | 8 µg/mL (≈ 23.8 µM) | 4 µg/mL (≈ 11.9 µM) | > 16 µg/mL | > 16 µg/mL | 2 µg/mL (≈ 5.95 µM) | 4 µg/mL (≈ 11.9 µM) | > 16 µg/mL | 2 µg/mL (≈ 5.95 µM) | 
7 | CC(=O)NCC1CC(c2ccc(Br)cc2)=NO1 (stereo not drawn) | > 16 µg/mL | > 16 µg/mL | > 16 µg/mL | > 16 µg/mL | > 16 µg/mL | > 16 µg/mL | > 16 µg/mL | > 16 µg/mL | 
8 | COc1ccc(-c2ccc(C3=NOC(CNC(C)=O)C3)cc2)ccc1=O (stereo not drawn) | 4 µg/mL (≈ 11.4 µM) | 4 µg/mL (≈ 11.4 µM) | > 16 µg/mL | > 16 µg/mL | 0.5 µg/mL (≈ 1.42 µM) | 4 µg/mL (≈ 11.4 µM) | > 16 µg/mL | 2 µg/mL (≈ 5.68 µM) | 15.4 mg/kg
9 | CC(=O)NCC1CC(c2cc(F)c(N3CCOCC3)c(Cl)c2)=NO1 (stereo not drawn) | 16 µg/mL (≈ 45 µM) | 8 µg/mL (≈ 22.5 µM) | > 16 µg/mL | > 16 µg/mL | 4 µg/mL (≈ 11.2 µM) | 8 µg/mL (≈ 22.5 µM) | > 16 µg/mL | 8 µg/mL (≈ 22.5 µM) | 
10 | CC(=O)NC[C@H]1CC(c2cc(F)c(N3CCOCC3)c(F)c2)=NO1 | 4 µg/mL (≈ 11.8 µM) | 4 µg/mL (≈ 11.8 µM) | > 16 µg/mL | 8 µg/mL (≈ 23.6 µM) | 1 µg/mL (≈ 2.95 µM) | 4 µg/mL (≈ 11.8 µM) | > 16 µg/mL | 2 µg/mL (≈ 5.89 µM) | > 20 mg/kg
11 | CC(=O)NC[C@H]1CC(c2ccc(-n3ccc(C#N)c3)c(F)c2)=NO1 | 1 µg/mL (≈ 3.06 µM) | 1 µg/mL (≈ 3.06 µM) | > 16 µg/mL | 4 µg/mL (≈ 12.3 µM) | < 0.125 µg/mL | 0.5 µg/mL (≈ 1.53 µM) | 16 µg/mL (≈ 49 µM) | 0.25 µg/mL (≈ 0.766 µM) | 
12 | CC(=O)NCC1CC(c2ccc(N3CCN(C(=O)CO)CC3)c(F)c2)=NO1 (racemic) | 8 µg/mL (≈ 21.1 µM) | 8 µg/mL (≈ 21.1 µM) | > 16 µg/mL | 16 µg/mL (≈ 42.3 µM) | 2 µg/mL (≈ 5.29 µM) | 8 µg/mL (≈ 21.1 µM) | > 16 µg/mL | 4 µg/mL (≈ 10.6 µM) | 
13 | COC(=O)N1CC=C(c2ccc(-c3cc(CNC(C)=O)on3)cc2)CC1 | > 16 µg/mL | > 16 µg/mL | > 16 µg/mL | > 16 µg/mL | > 16 µg/mL | > 16 µg/mL | > 16 µg/mL | > 16 µg/mL | 
14 | C/C(S)=N/C[C@H]1CC(c2ccc(-n3cccc3)c(F)c2)=NO1 | 1 µg/mL (≈ 3.15 µM) | 1 µg/mL (≈ 3.15 µM) | > 16 µg/mL | 4 µg/mL (≈ 12.6 µM) | 0.5 µg/mL (≈ 1.58 µM) | 1 µg/mL (≈ 3.15 µM) | > 16 µg/mL | 0.5 µg/mL (≈ 1.58 µM) | 
15 | CC(=O)NC[C@H]1CC(c2ccc(F)c(F)c2)=NO1 | > 16 µg/mL | > 16 µg/mL | > 16 µg/mL | > 16 µg/mL | > 16 µg/mL | > 16 µg/mL | > 16 µg/mL | > 16 µg/mL | 
